B1: tRNA (parent)
chain: GUUCCGUUGGCGUAAUGGUAACGCGUCUCCCUCCUAAGGAGAAGACUGCGGGUUCGAGUCCCGUACGGAACG

This sample holds only a part of the variants without activity.

Variants of B1 are the subject of the series. Put plainly: yeast fitness relative to wild type (ratio to wild type); higher = fitter; tRNA-Arg(CCU), competitive growth, 37 C, YPD. The essentials:
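Genotype frequency changes were the basis for Darwinian fitness relative to wild type. The frequencies came from 100-nucleotide paired-end sequencing of gene amplicons from the start population and each end population of pooled yeast strains with tRNA-Arg(CCU) gene variants at the native locus. Competition ran in YPD at 37°C for 24 hours in six replicates, genotypes needed ≥ 100 starting reads, and estimates < 0.5 were set to 0.5.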
Take U8G A45U: the yeast fitness came out at 0.648.

On to U8C U16C C29G, for which the yeast fitness was at most 0.5.

As to U8C U13A, the yeast fitness amounted to 0.809.

For U8C U13G, the yeast fitness amounted to 0.841.

Consider U8G C22A C27U A40U, for which the yeast fitness was at most 0.5.

In the case of U8C U16C C24U U47A C55U, the yeast fitness was at most 0.5.

Consider U8C G44A U53C C55A A70U, for which the yeast fitness was at most 0.5.

In the case of U8G C11U C24U A37U C66A, the yeast fitness is at most 0.5.

For U8C G9A G10A G23C C29U A36C C49G A70U, the yeast fitness is 0.534.

Regarding U8G C33A A37U G38C, the yeast fitness was 0.529.

Take U8G C66U: the yeast fitness stood at 0.668.

For U8G A14G A43C, the yeast fitness was at most 0.5.

In the case of U8G A14G G18A U47A C55G, the yeast fitness is at most 0.5.

As for U8G C27U G44C U47A C60U, the yeast fitness was at most 0.5.

As to U8C U26G C33G A37C U54A, the yeast fitness was at most 0.5.

As to U8G C22U, the yeast fitness came to 0.632.

As for U8G A37C G52C, the yeast fitness stood at 0.627.

Turning to U8G A43U C49U C55U, the yeast fitness is at most 0.5.

With U8C C30G C31G U64G C66U, the yeast fitness was at most 0.5.

As for U8C U28A C46G C55A, the yeast fitness is 0.731.

For the variant U8C U32A U47A G56C, the yeast fitness was determined as 0.944.

Take U8C G18C C33U: the yeast fitness was at most 0.5.

Regarding U8C C27U A36C G39C G48C G63U A70U, the yeast fitness was at most 0.5.

Take U8G A70C: the yeast fitness came to 0.633.

Regarding U8C G10A C22G, the yeast fitness was at most 0.5.

Take U8C U64A A65U: the yeast fitness was found to be 0.553.

Take U8C C27G G44A: the yeast fitness was at most 0.5.

Regarding U8C C30A C46G U54A U64A G68A, the yeast fitness was at most 0.5.

Turning to U8C G52A G67A, the yeast fitness was at most 0.5.

Turning to U8C U16C C33U A43U C49G G50C C61U C66U, the yeast fitness was at most 0.5.

As to U8C C24G U26C, the yeast fitness was at most 0.5.

On to U8C G9A A40C A45G A57G, for which the yeast fitness was at most 0.5.

As for U8G A21U C27G C49U, the yeast fitness stood at 0.687.

As for U8C U13C C27A, the yeast fitness turned out to be 0.574.

With U8G A20U C62A, the yeast fitness is 0.624.

For U8C U13A G67U, the yeast fitness turned out to be 0.626.

As to U8C C31G, the yeast fitness amounted to 0.81.

For U8C C27U G51A A57U, the yeast fitness stood at 0.541.

As for U8C C46A C62U, the yeast fitness amounted to 0.774.

Regarding U8C C27U G48A C49U, the yeast fitness was determined as 0.686.

U8G A36C A45U C49U: the yeast fitness is at most 0.5.

In the case of U8C C49A G51U U59G C62A, the yeast fitness was at most 0.5.

As to U8G A21G C27A U35A C62A A65C G67A, the yeast fitness was at most 0.5.

As to U8C U32A A40U G41C C46A G52A, the yeast fitness is at most 0.5.

On to U8C G63A, for which the yeast fitness came out at 0.864.

U8C U16C G67U: the yeast fitness amounted to 0.576.

Regarding U8G A65C, the yeast fitness came to 0.733.

U8G C11G U32A A57U C60A G68C: the yeast fitness is at most 0.5.

Consider U8C G10A A40G G67A, for which the yeast fitness came to 0.593.

For U8G A21C C24U C33A, the yeast fitness is at most 0.5.

On to U8C G38A, for which the yeast fitness was 0.885.

Regarding U8C G38C, the yeast fitness is 0.799.

For U8G A42G A57G, the yeast fitness was at most 0.5.

Regarding U8G A21U C27G A57G, the yeast fitness is at most 0.5.

Regarding U8C U59G, the yeast fitness stood at 0.901.

With U8C U59A, the yeast fitness was 0.721.

Take U8C G23A A57C: the yeast fitness worked out at 0.661.

As for U8G C49G A57U, the yeast fitness was at most 0.5.

As for U8C U59A A70G, the yeast fitness was determined as 0.556.

For the variant U8C G9C U13A G25A A40C A57C C61A G67A, the yeast fitness was at most 0.5.

In the case of U8C G9A C22G U32G C49G, the yeast fitness is at most 0.5.

For U8C C46G, the yeast fitness came out at 1.04.

For U8G C46G, the yeast fitness amounted to 0.593.

Take U8C G9A U13A A15G A37U C46U G68A: the yeast fitness is at most 0.5.

For U8G A57G C60A, the yeast fitness is at most 0.5.

As for U8G A21C C46U, the yeast fitness was 0.554.

On to U8C U32A, for which the yeast fitness was found to be 0.755.

Take U8C C24G G50A: the yeast fitness is at most 0.5.

For U8C G50C C55A C60A, the yeast fitness was at most 0.5.

Take U8G C11G U32A G67C: the yeast fitness was at most 0.5.

Take U8C G17A G50A A69C: the yeast fitness was at most 0.5.

U8C G17C A42G C61A: the yeast fitness was at most 0.5.

As for U8G A21G C29U C30A U32C, the yeast fitness is at most 0.5.

In the case of U8G A20U G44C A57G, the yeast fitness is at most 0.5.

For U8G C24G, the yeast fitness worked out at 0.537.

For U8G C27U C30A A43C C60U, the yeast fitness is at most 0.5.

Regarding U8C C27U C62G, the yeast fitness was at most 0.5.

On to U8G A15U, for which the yeast fitness was at most 0.5.

For the variant U8C C30G C31G G48A, the yeast fitness was at most 0.5.

Take U8G A20G A37G G44A A65C: the yeast fitness is at most 0.5.

For the variant U8C G23C C29G, the yeast fitness was at most 0.5.

Regarding U8C C29U G56C, the yeast fitness was 0.538.

Consider U8C G23C C29G A36G A45U, for which the yeast fitness is at most 0.5.

Consider U8G C34U A40C, for which the yeast fitness worked out at 0.591.

For U8G C22G G25A G63C, the yeast fitness is at most 0.5.

Regarding U8C G68U, the yeast fitness was 0.857.

On to U8C G68C, for which the yeast fitness was found to be 0.958.

For the variant U8C C34U C55A C62U, the yeast fitness came out at 0.619.

U8G A45C C49U: the yeast fitness is at most 0.5.

With U8C G17A U54A G56C, the yeast fitness is at most 0.5.

U8G A14U G18A G50A A57U A70G: the yeast fitness is at most 0.5.

Regarding U8C G25C C49A, the yeast fitness turned out to be 0.515.

For the variant U8G G9U C30A C55U, the yeast fitness is at most 0.5.

Turning to U8C C24G G38C A57U, the yeast fitness is at most 0.5.

On to U8C C34U A45C A69C A70C, for which the yeast fitness is at most 0.5.

As for U8C C31G G50A, the yeast fitness was found to be 0.615.

Turning to U8C C24G G38C, the yeast fitness was at most 0.5.

As to U8C C30G C31G A65C, the yeast fitness stood at 0.527.

Consider U8G C49U G51A A65U, for which the yeast fitness was at most 0.5.

Turning to U8C G9A A40C, the yeast fitness came out at 0.672.

U8G C11G U32A C55U G67C: the yeast fitness is at most 0.5.

In the case of U8C U19C A57U, the yeast fitness was at most 0.5.

As to U8C C31U C49U, the yeast fitness worked out at 0.689.

Regarding U8C G23A C30G, the yeast fitness is at most 0.5.

Turning to U8C U32C G48A, the yeast fitness is 0.591.

On to U8C G25C C33A C61U, for which the yeast fitness is at most 0.5.

On to U8C G41A, for which the yeast fitness was 0.92.

For U8C G12A G25A, the yeast fitness turned out to be 0.734.

For the variant U8G A14G C46U C55A C66U, the yeast fitness was at most 0.5.

As to U8C C30A G48A, the yeast fitness worked out at 0.731.

Take U8G C27U C62G: the yeast fitness is at most 0.5.

Consider U8G C27A C31A C33G, for which the yeast fitness was at most 0.5.

U8C U53A U64C: the yeast fitness is at most 0.5.

Turning to U8C G18C A21C G63A, the yeast fitness was found to be 0.587.

U8C U16C U53G G56C C60A: the yeast fitness was at most 0.5.

Take U8C G25C C31U: the yeast fitness was determined as 0.696.

As to U8G A14U G50A A57U G68C, the yeast fitness was at most 0.5.

As to U8C C24U, the yeast fitness is 0.945.

For the variant U8G C33A A37U G38C A70C, the yeast fitness is at most 0.5.

In the case of U8G A20C C49G G50A G56C, the yeast fitness is at most 0.5.

Turning to U8C C27G A57C, the yeast fitness was determined as 0.586.

For the variant U8C C31U C49U U54C, the yeast fitness is at most 0.5.

In the case of U8C U32G U47C C55G, the yeast fitness is at most 0.5.

In the case of U8C C27A G52A, the yeast fitness was at most 0.5.

For U8G C34A, the yeast fitness is at most 0.5.

In the case of U8C U16C U59A, the yeast fitness is at most 0.5.

For the variant U8C G67U, the yeast fitness amounted to 0.862.

Take U8C G12A A40C A69C: the yeast fitness is 0.56.

Take U8C G9U C29A C34G A36G A40C U47A U64C: the yeast fitness was at most 0.5.

For the variant U8G C22U U26A G52A, the yeast fitness is at most 0.5.

U8G A43U: the yeast fitness worked out at 0.66.

On to U8C C30G U53C C60A C61A C66G, for which the yeast fitness was at most 0.5.

Take U8G C22U A69U: the yeast fitness stood at 0.731.

On to U8G A14G G18A U47A C62G, for which the yeast fitness was at most 0.5.

In the case of U8C G12A C62A, the yeast fitness is at most 0.5.

As for U8C U16A C33G G41C G56C G58A G63C A65U, the yeast fitness was at most 0.5.

Consider U8G A21G, for which the yeast fitness is 0.582.

As to U8C U35A, the yeast fitness was 0.6.

With U8C U35G, the yeast fitness came out at 0.693.

Take U8G C29G G38C G44A: the yeast fitness came out at 0.803.

Regarding U8C U26A C61A A65U, the yeast fitness was at most 0.5.

Regarding U8C G17A G41C A65C, the yeast fitness was at most 0.5.

Turning to U8C G17A G41C A65U, the yeast fitness was at most 0.5.

For U8C U13A C24U C29G C33A U47A C55U A65C, the yeast fitness was 0.787.

Take U8C G68U A69C: the yeast fitness was at most 0.5.

Turning to U8G A20C U35C C49A C62A, the yeast fitness was at most 0.5.

For the variant U8C U16C G25C U47A A65G, the yeast fitness was at most 0.5.

In the case of U8G A21C U64A, the yeast fitness is 0.516.

U8G C24U C29G A45G C61U A65C G67A G68A: the yeast fitness is 0.568.

Turning to U8C C31A A42G A57U U59A, the yeast fitness was at most 0.5.

In the case of U8G G9C C33A G68A, the yeast fitness is at most 0.5.

As for U8G A14G U26A C62U, the yeast fitness is 0.578.

Regarding U8G G10A C60U, the yeast fitness came to 0.585.

As for U8C G9A U13C A20C, the yeast fitness stood at 0.541.

For U8G A43C G52A, the yeast fitness stood at 0.847.

For U8C C33G A43C C66A, the yeast fitness was at most 0.5.

Take U8C C27U C31A G56A: the yeast fitness was at most 0.5.

Turning to U8C G39C U47C U59C, the yeast fitness is at most 0.5.

For the variant U8C C27G C30G C46U C49G, the yeast fitness was at most 0.5.

With U8C G58A, the yeast fitness came to 1.02.

As for U8C G58C, the yeast fitness is 0.919.

As for U8C U47C, the yeast fitness was found to be 0.913.

Turning to U8C U19A C22G C24U C33G, the yeast fitness was at most 0.5.

As to U8C C60G, the yeast fitness turned out to be 0.705.

For U8C C60U, the yeast fitness was 0.832.

Turning to U8C U28A C29G A57C G67A, the yeast fitness is at most 0.5.

For U8G C11U U64A A70C, the yeast fitness was 0.619.

The values are drawn from the RNAGym collection of RNA variant scans (doi:10.1126/science.aae0568).
